For orientation: CC50 means the concentration giving 50% cytotoxicity. For orientation: pEC50 means the negative decadic logarithm of the EC50, by convention in mol/L.

Structures are written as SMILES. pEC50: −log10 of the molar value. Structures can show the parent of a compound that is named as a salt.

This note sets out measurements from ChEMBL document CHEMBL4680098, “Next-Generation Reduction Sensitive Lipid Conjugates of Tenofovir: Antiviral Activity and Mechanism of Release” (J Med Chem, 2016).

Data set [1] is described as follows: Stability in PBS buffer at pH 7.4 assessed as compound decomposition by LC-MS analysis. The data set is classed as physicochemical. The method, boiled down:
(§1)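 Freshly prepared buffer (3.0 ml) was equilibrated at 37.4 ± 0.2 °C with DTT at ~0.1 M and stirred 10 min. Compound stock in water/MeOH was then added. Aliquots were taken from 0 min to 24 h, with shorter intervals where needed, diluted to 1025 µL with H₂O/MeOH/HCOOH (75:25:0.1) and analysed by LC-MS.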

A short description of data set [2]: Stability in glycine/HCl buffer at pH 2.0 assessed as compound decomposition by LC-MS analysis. The data set is classed as physicochemical. The method, boiled down: as §1
Data set [3] can be described thus: Cytotoxicity in uninfected human PBMC assessed as reduction in cell viability by XTT assay. The data set is classed as tissue-based. The procedure, abridged:
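Fresh HIV/HBV-negative human PBMCs isolated by Ficoll-Hypaque and stimulated 48-72 h with 2 µg/mL PHA-P, then kept in RPMI 1640 with 15% FBS and IL-2. Plates were set up as for the anti-HIV assay but without virus, with compound up to 100 μM in log dilutions, for 7 days. Viability read by XTT at 450/650 nm, in triplicate.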

Data set [4] can be described thus: Stability in aqueous carbonate/bicarbonate buffer at pH 9.19 assessed as compound decomposition by LC-MS analysis. The data set is classed as physicochemical. The procedure, abridged:
as §1

The subject of a further data set is Hepatitis B virus. As to the kind of experiment: Antiviral activity against HBV infected in human HepG2 assessed as reduction in viral replication incubated for 6 days by real time Q-PCR analysis. The conditions noted are these: HepG2, 144 h. The class given is functional, organism-based. The method, boiled down: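 Cells seeded at 1x10⁴/well, held 24 h at 37°C in 5% CO₂. Six ten-fold serial compound dilutions in RPMI1640 with 10% FBS were added in triplicate; medium-only wells served as virus controls. Cultured 6 days; medium with compound renewed on day 3. Day-6 supernatant diluted in buffer containing 40 μg/ml sheared salmon sperm DNA, boiled 15 min, then qPCR; HBV DNA copies interpolated from standard curve.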

Data set [5] is described as follows: Stability in aqueous carbonate/bicarbonate buffer at pH 10.16 assessed as compound decomposition measured within 8 mins by LC-MS analysis. The class given is physicochemical. The conditions noted are these: read-out: Drug degradation. The procedure, abridged: as §1
A further data set relates to HepG2. As to the kind of experiment: (§2) Cytotoxicity in uninfected human hepG2 assessed as reduction in cell viability by XTT assay. The data set is classed as cell-based. The conditions noted are these: hepg2. The method, boiled down:
(§3)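 Uninfected cells were plated and treated as in the anti-HBV plate: six ten-fold compound dilutions, 6 days at 37°C in 5% CO₂, medium renewed day 3. The monolayer was stained with XTT on day 6 and read at 450/650 nm, in triplicate.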
Background: Tetrazolium assays rely on reduction of a dye to a coloured formazan, in cell work by metabolically active cells.

Data set [6] can be described thus: Therapeutic index, ratio of CC50 for uninfected human PBMC to EC50 for HIV1 infected in human PBMC. The data set is classed as toxicity. The conditions noted are these: PBMC (uninfected for CC50, HIV-1 infected for EC50).
In data set [7] the test system is Human immunodeficiency virus 1. Kind of data set: Antiviral activity against HIV1 infected in human PBMC assessed as reduction in viral replication incubated for 7 days by radioactive incorporation polymerization assay based reverse transcriptase activity detection method. The data set is classed as functional, organism-based. The conditions noted are these: Human immunodeficiency virus 1, PBMC, 168 h. The procedure, abridged:
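Fresh donor PBMCs (HIV/HBV negative) were isolated on Ficoll-Hypaque and stimulated 48-72 hr with PHA-P. They were then kept in RPMI 1640 with 15% FBS and IL-2, and used 72 hr after stimulation at 1×10^6 cells/ml. Compounds were tested up to 100 μM in five serial logarithmic dilutions. Infection used 50-150 TCID₅₀ per well (MOI ~0.002), in triplicate, with supernatant RT activity read at day 7.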

The nature of data set [8]: Aqueous solubility of compound. The data set is classed as physicochemical. The conditions noted are these: buffer.
Data set [9] can be described thus: Stability in pH 11.56 buffer assessed as compound decomposition measured up to 350 mins at 37 degC by LC-MS analysis. The data set is classed as physicochemical. The conditions noted are these: pH 11.56, 350 min.
Data set [10] is described as follows: Stability in pH 9.2 buffer assessed as compound decomposition measured up to 350 mins at 37 degC by LC-MS analysis. The conditions noted are these: pH 9.2, 350 min. The class given is physicochemical.
The nature of data set [11]: Stability in pH 2.0 buffer assessed as compound decomposition measured up to 350 mins at 37 degC by LC-MS analysis. The class given is physicochemical. The conditions noted are these: pH 2, 350 min.
Data set [12] in a line: Therapeutic index, ratio of CC50 for uninfected human HepG2 cells to EC50 for HBV infected in human HepG2 cells. The data set is classed as toxicity, cell-based.
Data set [13] in a line: as §2. The data set is classed as cell-based. The conditions noted are these: uninfected HepG2 cells. The procedure, abridged:
as §3

A short description of data set [14]: Retention time in PBS buffer at pH 7.4 using compound 6 by LC-MS analysis. The class given is physicochemical.

Turning to `C[C@H](Cn1cnc2c(N)ncnc21)OCP(=O)(O)OCCS`, the figures for the Stabilty entry in data set [1], in [2] and in data set [4] were “Stable”, “Stable” and “Unstable”, respectively. Besides, the CC50 (in data set [3] (pbmc); in the data set with HepG2) was > 100 µM throughout. In addition, in the data set on Hepatitis B virus, the pEC50 was 4.38. For the same molecule, in [5], the degraded at 8 min turned out to be 100%.
Regarding `CCCCCCCCCCCCCCCCSSCCOP(=O)(O)CO[C@H](C)Cn1cnc2c(N)ncnc21`, the selectivity ratio in [6] was determined as 22000. For the same molecule, the pEC50 in data set [7] is 9.19; in the data set on Hepatitis B virus, 7.70. For the same molecule, the solubility result in data set [8] is “Insoluble”. The CC50 in the data set with HepG2 is > 25 µM.
In the case of `CCCCCCCCCCCCCCCCSSc1ccccc1COP(=O)(O)CO[C@H](C)Cn1cnc2c(N)ncnc21`, the CC50 in data set [3] (pbmc) amounted to 17.2 µM; in the data set on HepG2, 17.5 µM. The pEC50 in the data set on Hepatitis B virus is 5.35.
`C[C@H](Cn1cnc2c(N)ncnc21)OCP(=O)(O)OCCCCS`: the CC50 (in [3] (pbmc); in the data set on HepG2) was > 100 µM in each case. Further, the Stabilty result in [9], in [10] and in data set [11] was “Stable” each time. Also, in the data set with Hepatitis B virus, the pEC50 is < 4.00.
As for `CCCCCCCCCCCCCCCCSSCCCCOP(=O)(O)CO[C@H](C)Cn1cnc2c(N)ncnc21`, in data set [6], the selectivity ratio was > 100000. Moreover, the CC50 (in [3] (pbmc); in the data set with HepG2) was > 50 µM throughout. Moreover, the negative-log EC50 (pEC50) was > 9.30 in [7] and 6.61 in the data set with Hepatitis B virus. Besides, the solubility result in data set [8] is “Insoluble”.
Take `CCCCCCCCCCCCCCCCSSCc1ccccc1COP(=O)(O)CO[C@H](C)Cn1cnc2c(N)ncnc21`: the CC50 in data set [3] (pbmc) turned out to be 15.9 µM; in the data set with HepG2 it was 32.5 µM. The pEC50 in data set [7] is > 9.30; in the data set on Hepatitis B virus it was 6.82. In addition, the selectivity ratio in data set [12] was 214.
For `CCCCCCCCCCCCSSCCCCCCOP(=O)(O)CO[C@H](C)Cn1cnc2c(N)ncnc21`, the selectivity ratio in data set [6] is > 7000; in data set [12], > 47. Further, the CC50 in data set [3] (uninfected PBMC) and in data set [13] was > 50 µM throughout. Moreover, the pEC50 is 8.15 in data set [7] and 5.98 in the data set with Hepatitis B virus.
As to `C[C@H](Cn1cnc2c(N)ncnc21)OCP(=O)(O)O` [TENOFOVIR ANHYDROUS], the CC50 in data set [3] (pbmc) is > 100 µM. The pEC50 in [7] is 6.49. The Retention_time in data set [14] amounted to 0.66 min.
`CC(C)OC(=O)OCOP(=O)(CO[C@H](C)Cn1cnc2c(N)ncnc21)OCOC(=O)OC(C)C` [TENOFOVIR DISOPROXIL FUMARATE]: the selectivity ratio in data set [6] was 9500; in [12] it was 190. The results for the pEC50 (in [7]; in the data set with Hepatitis B virus) were 8.35 and 6.47, respectively. For the same molecule, the CC50 in the data set on HepG2 was determined as 64.5 µM.
